This passage reports LogD7.4, Activity and logD results from ChEMBL document CHEMBL1140112, “Desferrithiocin analogues and nephrotoxicity” (J Med Chem, 2008).

Data set [1] is described as follows: Apparent partition coefficient, log P at pH 7.4 by shake flask method. It is filed as physicochemical. The settings on record: octanol/water; for logD: read-out: LogD7.4. Put shortly:
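Apparent partition between octanol and water, expressed as log of the fraction in the octanol layer (log P_app); direct shake-flask method in Tris buffer, pH 7.4.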

For data set [2], the system named is Rattus norvegicus. The data set is described as follows: Iron-clearing efficiency in non-iron-overloaded Sprague-Dawley rat at 300 umol/kg, po after 24 hrs relative to control. The class given is functional. In outline: (§1)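 Non-iron-overloaded, bile duct-cannulated male Sprague-Dawley rats (400-450 g) got a single 300 µmol/kg dose by oral gavage, as the monosodium salt in distilled water. Bile was collected at 3 h intervals for 24 h and urine at 24 h, with iron by atomic absorption. ICE = treated minus control iron excretion, divided by theoretical output (2:1 complex), as %. n = 3-8; mean ± SEM.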

The subject of data set [3] is Rattus norvegicus. The experiment in a line: Iron-clearing efficiency in non-iron-overloaded Sprague-Dawley rat assessed as bile iron excretion at 300 umol/kg, po relative to control. The class given is functional. Put shortly: as §1
Data set [4] concerns Rattus norvegicus. The experiment in a line: Iron-clearing efficiency in non-iron-overloaded Sprague-Dawley rat assessed as urine iron excretion at 300 umol/kg, po relative to control. The class given is functional. Put shortly: as §1
The subject of data set [5] is Rattus norvegicus. The data set is described as follows: Nephrotoxicity in non-iron-overloaded Sprague-Dawley rat at 300 umol/kg, po. It is filed as toxicity, organism-based. The settings on record: in vivo. Put shortly: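 Male Sprague-Dawley rats (400-450 g), not iron-overloaded, bile duct-cannulated, each given a single 300 µmol/kg oral gavage dose.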
Data set [6] relates to Sapajus apella. The experiment in a line: Iron-clearing efficiency in iron-overloaded Cebus apella at 150 umol/kg, po relative to control. It is filed as functional. Put shortly:
(§2)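 Iron-overloaded Cebus apella were dosed once by oral gavage with the monosodium salt (free acid plus 1 equiv NaOH in distilled water; one ligand in 40% Cremophor RH-40/water). Feces and urine were collected at 24 h intervals from 4 d pre-drug to 5 d post-drug, and iron was read by flame AAS. ICE = 2-day post-drug iron minus mean 4-day baseline, divided by theoretical output (2:1 complex), as %. Mean ± SEM.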

For data set [7], the system named is Sapajus apella. The data set is described as follows: Iron-clearing efficiency in iron-overloaded Cebus apella assessed as bile iron excretion at 150 umol/kg, po relative to control. It is filed as functional.
Data set [8] has as its system Sapajus apella. The data set is described as follows: Iron-clearing efficiency in iron-overloaded Cebus apella assessed as urine iron excretion at 150 umol/kg, po relative to control. It is filed as functional. In outline: as §2

Bounds are passed on as bounds.

For the molecule `CCCCCCCCOc1ccc(C2=N[C@@](C)(C(=O)[O-])CS2)c(O)c1.[Na+]`, the LogD7.4 in data set [1] was determined as 1.53. Besides, the results for the Activity in data set [2], in data set [3] and in data set [4] were 6.4%, 94% and 6%, respectively.

With `CCCCOc1ccc(O)c(C2=N[C@@](C)(C(=O)[O-])CS2)c1.[Na+]`, in data set [1], the LogD7.4 was determined as 0.94. For the same molecule, the Activity in data set [2] is recorded as 21%; in data set [3], 99%; in data set [4], 1%; in data set [5], “Toxic”.

For the molecule `CCCCCCCCOc1ccc(O)c(C2=N[C@@](C)(C(=O)[O-])CS2)c1.[Na+]`, the LogD7.4 in data set [1] was determined as 1.56. For the same molecule, the Activity in data set [2] came out at 4%; in data set [3] it was 97%; in data set [4] it was 3%.

For the molecule `COCCOCCOCCOc1ccc(C2=N[C@@](C)(C(=O)[O-])CS2)c(O)c1.[Na+]`, the Activity in data set [2] is 5.5%; in data set [3] it was 90%; in data set [4], 10%; in data set [6], 25.4%; in data set [7], 96%; in data set [8] it was 4%.

As to `CCCCOc1ccc(C2=N[C@@](C)(C(=O)[O-])CS2)c(O)c1.[Na+]`, the LogD7.4 in data set [1] came to 1.02. Moreover, the Activity in data set [2] is recorded as 13.1%; in data set [3], 98%; in data set [4], 2%; in data set [5], “Toxic”.

With `COc1ccc(O)c(C2=N[C@@](C)(C(=O)[O-])CS2)c1.[Na+]`, in data set [1], the logD is -0.61. Further, the Activity worked out at 6.3% in data set [2]; 95% in data set [3]; 5% in data set [4]; 18.9% in data set [6]; 94% in data set [7]; 6% in data set [8].

As to `CCCCCCCCOc1cc(O)c(C2=N[C@@](C)(C(=O)[O-])CS2)cc1OCCCCCCCC.[Na+]`, the LogD7.4 in data set [1] is 2.05. Moreover, the Activity in data set [2] is on record as <0.5%.

Consider `CCOc1ccc(C2=N[C@@](C)(C(=O)[O-])CS2)c(O)c1.[Na+]`, for which the LogD7.4 in data set [1] was -0.04. The Activity in data set [2] is given as 18%; in data set [3], 100%; in data set [4], 0%.

On to `C[C@]1(C(=O)[O-])CSC(c2cc(O)ccc2O)=N1.[Na+]`, for which the logD in data set [1] was -1.14. In addition, the Activity in data set [2] is 1%; in data set [3], 99%; in data set [4], 1%; in data set [6], 12.6%; in data set [7], 88%; in data set [8], 12%.

On to `COc1ccc(C2=N[C@@](C)(C(=O)[O-])CS2)c(O)c1.[Na+]`, for which the Activity was determined as 6.6% in data set [2]; 98% in data set [3]; 2% in data set [4]; 24.4% in data set [6]; 91% in data set [7]; 9% in data set [8].

As for `C[C@]1(C(=O)[O-])CSC(c2ccc(O)cc2O)=N1.[Na+]` [DEFERITRIN SODIUM], the Activity in data set [2] came to 1.1%; in data set [3], 100%; in data set [4], 0%; in data set [6], 16.8%; in data set [7], 88%; in data set [8], 12%.
